ChEMBL document CHEMBL1156810, “Synthesis and structure-activity relationships of azamacrocyclic C-X-C chemokine receptor 4 antagonists: analogues containing a single azamacrocyclic ring are potent inhibitors of T-cell tropic (X4) HIV-1 replication” (J Med Chem, 2010)

How the values were obtained:
[1] = test system: Human immunodeficiency virus 1; assay: Antiviral activity against HIV1 3B infected in human MT4 cells assessed as inhibition of virus replication after 5 days by MTT assay; conditions: Human immunodeficiency virus 1, 3B, MT4, 120 h
[2] = Therapeutic index, ratio of CC50 for human MT4 cells to EC50 for HIV1 3B; assay type: cell-based
Method in brief: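 Selectivity index calculated as CC50 divided by EC50. Both come from parallel 5-day MTT viability assays in MT-4 cells, mock-infected or infected with HIV-1 IIIB at MOI 0.01.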

[3] = test system: Human immunodeficiency virus 1; assay: Antiviral activity against HIV1 3B infected in human MT4 cells assessed as inhibition of virus replication after 4 days by MTT assay; assay type: functional, organism-based; conditions: Human immunodeficiency virus 1, 3B, MT4, 96 h

SMILES: c1ccc(CNCc2ccc(CN3CCCCCCCNCCNCC3)cc2)nc1
- EC50 [1]: 11100 nM

SMILES: Nc1ccc(CNCc2ccc(CN3CCCNCCNCCCNCC3)cc2)cc1
- EC50 [1]: 717 nM

SMILES: Nc1ccccc1CNCc1ccc(CN2CCCNCCNCCCNCC2)cc1
- EC50 [1]: 1820 nM

SMILES: c1ccc(CNCc2ccc(CN3CCCNCCNCCCNCC3)cc2)nc1
- EC50 [1]: 9 nM
- selectivity ratio [2]: > 12000

SMILES: c1ccc(CNCc2ccc(CN3CCNCCCCCCc4cccc(n4)C3)cc2)nc1
- EC50 [3]: 4560 nM

SMILES: c1ccc(CNCc2ccc(CN3CCNCCCOCCCNCC3)cc2)nc1
- EC50 [1]: 4 nM

SMILES: c1ccc(CNCc2ccc(CN3CCNCCCCCCCNCC3)cc2)nc1
- EC50 [1]: 43 nM

SMILES: O=C1CN(Cc2ccc(CNCc3ccccn3)cc2)CCc2cccc(n2)CCCCCN1
- EC50 [1]: 126000 nM

SMILES: c1ccc(CNCc2ccc(CN3CCNCCCCCc4cccc(n4)CC3)cc2)nc1
- EC50 [1]: 1240 nM

SMILES: c1ccc(CNCc2ccc(CN3CCNCCNCCc4cccc(n4)CC3)cc2)nc1
- EC50 [1]: 63 nM

SMILES: c1ccc(CNCc2ccc(CN3CCNCCNCCc4cccc(c4)CC3)cc2)nc1
- EC50 [1]: 14100 nM

SMILES: c1ccc(CCNCc2ccc(CN3CCCNCCNCCCNCC3)cc2)nc1
- EC50 [1]: 49100 nM

SMILES: c1ccc(CNCc2ccc(CN3CCCNCCNCCCNCC3)cc2)cc1
- EC50 [1]: 491 nM

SMILES: c1cc(CN2CCCNCCNCCCNCC2)ccc1CN1CCCNCCNCCCNCC1 [PLERIXAFOR]
- EC50 [1]: 4 nM

SMILES: c1ccc(CNCc2ccc(CC3CCNCCc4cccc(n4)CCNCC3)cc2)nc1
- EC50 [1]: 217 nM

SMILES: FC1(F)CCCNCCN(Cc2ccc(CNCc3ccccn3)cc2)CCNCCC1
- EC50 [1]: 920 nM

SMILES: Cc1cnc(CNCc2ccc(CN3CCCNCCNCCCNCC3)cc2)cn1
- EC50 [1]: 1900 nM

SMILES: CN(Cc1ccc(CN2CCCNCCNCCCNCC2)cc1)Cc1ccccn1
- EC50 [1]: 416 nM

SMILES: c1ccc(CNCc2ccc(CC3CCNCCCCCCCNCC3)cc2)nc1
- EC50 [1]: 2180 nM

SMILES: c1cc(CNCc2ccc(CN3CCCNCCNCCCNCC3)cc2)ccn1
- EC50 [1]: 9980 nM

SMILES: c1cncc(CNCc2ccc(CN3CCCNCCNCCCNCC3)cc2)c1
- EC50 [1]: 8470 nM

SMILES: c1ccc(CNCc2ccc(CN3CCNCCc4cncc(c4)CCNCC3)cc2)nc1
- EC50 [1]: 104 nM

SMILES: c1ccc(CNCc2ccc(CC3CCNCCCOCCCNCC3)cc2)nc1
- EC50 [1]: 426 nM

SMILES: c1ccc(CNCc2ccc(CN3CCNCCc4cccc(c4)CCNCC3)cc2)nc1
- EC50 [1]: 40 nM

SMILES: [O-][S+]1CCCNCCN(Cc2ccc(CNCc3ccccn3)cc2)CCNCCC1
- EC50 [1]: 485 nM

SMILES: FC1CCCNCCN(Cc2ccc(CNCc3ccccn3)cc2)CCNCCC1
- EC50 [1]: 1240 nM

SMILES: c1ccc(CNCc2ccc(CN3CCNCCCSCCCNCC3)cc2)nc1
- EC50 [1]: 13 nM

SMILES: O=S1(=O)CCCNCCN(Cc2ccc(CNCc3ccccn3)cc2)CCNCCC1
- EC50 [1]: 11900 nM

SMILES: c1ccc(CNCc2ccc(CN3CCNCCc4cccc(n4)CCNCC3)cc2)nc1
- EC50 [1]: 1 nM
